Like-named read-outs stand apart in the source and are kept apart here. No end group written: not given here.
Columns and labels:
[1] = target: recombinant human survivin (Homo sapiens, UniProt O15392); test: Saturation binding assay of peptides to recombinant survivin protein; details: QCM sensorgram, result in words
Method in brief: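 Quartz crystal microbalance. Recombinant human survivin (40 μg/mL) amide-coupled to the gold electrode of the sensor chip, with the chip soaked in buffer. 8 μL aliquots of test peptide solutions (10–256 μmol L⁻¹ as injected) added sequentially to the cuvette. Frequency change monitored over time. Kd derived by kinetic analysis using a one-binding-site model.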

MDA‐MB‐231 cells = test: Cell proliferation assay; type: cell-based, human; details: MTT, different concentrations, 48 h
MIA PaCa‐2 cells [2] = test: Cell proliferation assay; type: cell-based, human; details: MTT, different concentrations, 48 h
Method in brief: (§1)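 Cells treated 48 h with test compound at 1, 10 or 100 µmol L⁻¹, or with 1% DMSO solvent alone. Culture media: MIA PaCa-2 in low-glucose DMEM with 10% FBS; MCF-10A in DMEM/F-12 with 5% horse serum, EGF, insulin and hydrocortisone. MTT added for 4 h, then cells lysed in DMSO. OD read at 570 nm (650 nm correction). Viability expressed relative to DMSO-treated cells (100%). Mean ± SD, n = 5–6; Kruskal-Wallis test with Dunn's post hoc test.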

MIA PaCa‐2 cells [3] = test: Flow cytometry, annexin V-FITC/PI apoptosis; type: cell-based, human; details: n = 3
[4] = tested on: cleaved caspase‐3 in MIA PaCa‐2 cells; test: Western blot of cleaved caspase-3, MIA PaCa-2; type: cell-based, human; details: even at 10 µmol L^−1, 48 h, vs untreated cells, n = 3
[5] = tested on: survivin in MDA‐MB‐231 cells; test: Western blot of survivin protein expression, MDA-MB-231; type: cell-based, human; details: 10 or 40 μmol L^−1, 48 h, vs vehicle control, n = 3
[6] = tested on: human serum albumin (HSA); test: QCM response to human serum albumin-immobilized sensor chip; type: binding; details: QCM sensorgram, result in words
Method in brief: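 Quartz crystal microbalance run with an HSA-immobilized sensor chip. Test compound added to the cuvette in successive portions, giving overall cuvette concentrations that start at 1 and 10 nmol L⁻¹. Frequency change recorded over time as the binding response.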

MCF‐10A cells = test: Cell proliferation assay; type: cell-based, human; details: MTT, 1, 10 or 100 µmol L^−1, 48 h
Method in brief: as §1

[7] = tested on: survivin in MIA PaCa‐2 cells; test: Western blot of survivin protein expression, MIA PaCa-2; type: cell-based, human; details: 40 µmol L^−1, 48 h, P = .366, without statistical significance, n = 3
[8] = target: T1, recombinant human survivin (human, UniProt O15392); test: quartz crystal microbalance
T1 sequence (O15392 whole entry): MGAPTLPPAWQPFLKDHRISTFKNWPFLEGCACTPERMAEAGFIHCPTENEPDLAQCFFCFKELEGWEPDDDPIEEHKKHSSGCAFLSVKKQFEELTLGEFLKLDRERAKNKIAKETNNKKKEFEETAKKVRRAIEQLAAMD

[9] = target: T1, recombinant human survivin; test: quartz crystal microbalance; remark: listed apart in the source

Chain of recombinant human survivin (Homo sapiens, UniProt O15392) (O15392 whole entry): as above

Ac-rrrrrrrrr-ahx-QLDMFKE-NH2 [r9‐scINC16‐22]
QCM response to survivin-immobilized sensor chip [1]: negligible response | antiproliferative effect on MDA‐MB‐231 cells (in words) (MDA‐MB‐231 cells): no significant antiproliferative effect | antiproliferative effect on MIA PaCa‐2 cells (in words) (MIA PaCa‐2 cells [2]): no significant antiproliferative effect

CSCC[C@H](NC(=O)[C@H](CC(C)C)NC(=O)[C@H](CCCCN)NC(=O)[C@H](CCC(N)=O)NC(=O)[C@H](CC(=O)O)NC(=O)CCCCCNC(=O)[C@@H](CCCNC(=N)N)NC(=O)[C@@H](CCCNC(=N)N)NC(=O)[C@@H](CCCNC(=N)N)NC(=O)[C@@H](CCCNC(=N)N)NC(=O)[C@@H](CCCNC(=N)N)NC(=O)[C@@H](CCCNC(=N)N)NC(=O)[C@@H](CCCNC(=N)N)NC(=O)[C@@H](CCCNC(=N)N)NC(=O)[C@@H](CCCNC(=N)N)NC(C)=O)C(=O)N[C@@H](CCC(=O)O)C(=O)N[C@@H](Cc1ccccc1)C(N)=O [r9‐INC16‐22]
QCM response to survivin-immobilized sensor chip [1]: strongly responded to survivin in a dose‐dependent manner | early apoptosis rate (MIA PaCa‐2 cells [3]; MIA PaCa‐2, 10 μmol L^−1, 24 h): 52.4% | late apoptosis and necrosis rate (MIA PaCa‐2 cells [3]; MIA PaCa‐2, 10 μmol L^−1, 24 h): 29.4% | early apoptosis rate (MIA PaCa‐2 cells [3]; MIA PaCa‐2, 50 μmol L^−1, 24 h): 49.6% | late apoptosis and necrosis rate (MIA PaCa‐2 cells [3]; MIA PaCa‐2, 50 μmol L^−1, 24 h): 44.2% | expression of cleaved caspase‐3 in MIA PaCa‐2 cells [4]: significantly increased | protein expression level of survivin in MDA‐MB‐231 cells [5]: Neither the treatment with r9‐INC16‐22 at a concentration of 10 μmol L^−1 nor at 40 μmol L^−1 showed any significant decrease | QCM response to HSA-immobilized sensor chip [6]: no significant response | antiproliferative effect on MCF‐10A cells (in words) (MCF‐10A cells): No marked antiproliferative effect | protein expression level of survivin in MIA PaCa‐2 cells [7]: apparently reduced the protein level

B1: INC_(7-14) (peptide)
peptide: GPIHLLEL-NH2
Kd [8]: 214 nM

B2: scINC_(16-22) (peptide)
peptide: QLDMFKE-NH2
Kd [9]: > 300 nM

B3: FITC-INC_(16-22) (peptide)
peptide: DQKLMEF
HELM: PEPTIDE1{[O=C1OC2(c3ccc(O)cc3Oc3cc(O)ccc32)c2ccc(NC(=S)[*:2])cc21].[O=C(CCCCCN[*:1])[*:2]].D.Q.K.L.M.E.F.[am]}$$$$V2.0
SMILES: CSCC[C@H](NC(=O)[C@H](CC(C)C)NC(=O)[C@H](CCCCN)NC(=O)[C@H](CCC(N)=O)NC(=O)[C@H](CC(=O)O)NC(=O)CCCCCNC(=S)Nc1ccc2c(c1)C(=O)OC21c2ccc(O)cc2Oc2cc(O)ccc21)C(=O)N[C@@H](CCC(=O)O)C(=O)N[C@@H](Cc1ccccc1)C(N)=O
Kd [9]: 66 nM

B4: INC_(16-22) (peptide)
peptide: DQKLMEF-NH2
Kd [8]: 91.4 nM

B5: INC_(23-30) (peptide)
peptide: LCNMDNKD-NH2
Kd [8]: 117 nM

B6: INC_(27-34) (peptide)
peptide: DNKDLVWL-NH2
Kd [8]: 255 nM

B7: INC_(31-38) (peptide)
peptide: LVWLEEIQ-NH2
Kd [8]: 108 nM

B8: INC_(39-47) (peptide)
peptide: EEAERMFTR-NH2
Kd [8]: 135 nM

B9: INC_(15-22) (peptide)
peptide: CDQKLMEF-NH2
Kd [9]: 248 nM

B10: INC_(16-34) (peptide)
peptide: DQKLMEFLCNMDNKDLVWL-NH2
Kd [9]: 160 nM

— paper PMC7156834 (Cancer Science, 2020)
